The test system of data set [1] is Rattus norvegicus. Briefly: Toxicity in Wistar rat assessed as body weight gain at 10 to 40 mg/kg, po administered daily for 7 days. In kind it is organism-based. Also on record: dose 10-40 mg/kg, route oral. To be noted: in vivo, 168 h. A digest of the protocol: (§1)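 Male Wistar rats, six per group, compound dosed by gavage in water/Tween 80 (97:3) daily for 7 days, with or without DMH 40 mg/kg sc. Body weight and water intake recorded daily; mean ± SD.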

In data set [2] the test system is Rattus norvegicus. Description: Toxicity in Wistar rat assessed as body weight gain at 40 mg/kg, po administered five times per week for 4 weeks. In kind it is organism-based. Details: dose 40 mg/kg, route oral. To be noted: in vivo, 672 h. Put shortly:
(§2)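 Male Wistar rats, six per group, dosed by gavage in water/Tween 80 (97:3) five times weekly for 4 weeks, with or without DMH (four sc injections of 40 mg/kg in the first 2 weeks). Body weight and water intake recorded daily; mean ± SD.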

Data set [3] has as its system Rattus norvegicus. Description: Toxicity in Wistar rat assessed as change in water intake at 10 to 40 mg/kg, po administered daily for 7 days. The settings on record: in vivo, 168 h. Also on record: dose 10-40 mg/kg, route oral. In kind it is organism-based. Put shortly: as §1
The subject of data set [4] is Rattus norvegicus. Briefly: Toxicity in Wistar rat assessed as change in water intake at 40 mg/kg, po administered five times per week for 4 weeks. The settings on record: in vivo, 672 h. Details: dose 40 mg/kg, route oral. In kind it is organism-based. Put shortly: as §2
The subject of data set [5] is Rattus norvegicus. Description: Antigenotoxic activity in Wistar rat peripheral blood assessed as reduction in DMH-induced increase in nucleoids at 10 mg/kg, po administered daily for 7 days. In kind it is functional. Details: scale not given: the % may be the effect or the level left. Put shortly:
(§3)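 Male Wistar rats, six per group. Compound in water/Tween 80 (97:3) given by daily gavage for 7 days. DMH 40 mg/kg sc given 4 h before sampling on day 7. Cells used only at ≥80% viability. Scoring: 100 nucleoids per animal visually classed 0–3 by tail length relative to head diameter. % reduction = (DMH − treated)/(DMH − negative control) × 100, based on damaged cells.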

The subject of data set [6] is Rattus norvegicus. Briefly: Antigenotoxic activity in Wistar rat peripheral blood assessed as reduction in DMH-induced increase in nucleoids at 20 mg/kg, po administered daily for 7 days. In kind it is functional. Also on record: scale not given: the % may be the effect or the level left. Put shortly:
as §3

In data set [7] the test system is Rattus norvegicus. Description: Antigenotoxic activity in Wistar rat peripheral blood assessed as reduction in DMH-induced increase in nucleoids at 40 mg/kg, po administered daily for 7 days. In kind it is functional. Details: scale not given: the % may be the effect or the level left. A digest of the protocol:
as §3

Data set [8] has as its system Rattus norvegicus. Briefly: Anticarcinogenic activity in Wistar rat colon assessed as reduction in frequency of DMH-induced aberrant crypt foci in proximal segment at 10 to 40 mg/kg, po administered five times per week for 4 weeks. In kind it is functional, organism-based. A digest of the protocol:
(§4)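 Male Wistar rats (~120 g, 4−5 weeks old, 1 week acclimation), six per group. Compound in water/Tween 80 (97:3) given by gavage five times weekly for 4 weeks. DMH dissolved in EDTA solution, 160 mg/kg total given as four sc injections of 40 mg/kg, twice weekly over the first 2 weeks. Colons formalin-fixed 24 h, stained with 0.02% methylene blue; 50 fields per segment at 100×; ACF counted, mean ± SD, ANOVA/Tukey.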

The subject of data set [9] is Rattus norvegicus. Briefly: Anticarcinogenic activity in Wistar rat colon assessed as reduction in frequency of DMH-induced aberrant crypt foci in middle segment at 10 to 40 mg/kg, po administered five times per week for 4 weeks. In kind it is functional, organism-based. A digest of the protocol:
as §4

For data set [10], the system named is Rattus norvegicus. Briefly: Anticarcinogenic activity in Wistar rat colon assessed as reduction in frequency of DMH-induced aberrant crypt foci in distal segment at 10 to 40 mg/kg, po administered five times per week for 4 weeks. In kind it is functional, organism-based. A digest of the protocol: as §4

Active and inactive are the calls of the source. The rule behind the calls is not given here.

This is an account of results in ChEMBL document CHEMBL3351743, “Chemopreventive effects of (-)-hinokinin against 1,2-dimethylhydrazine-induced genotoxicity and preneoplastic lesions in rat colon” (J Nat Prod, 2014).

Take `O=C1OC[C@H](Cc2ccc3c(c2)OCO3)[C@H]1Cc1ccc2c(c1)OCO2` [HINOKININ]: the Activity entry is recorded as “Non-toxic” in the data set on Rattus norvegicus [1]; “Non-toxic” with Rattus norvegicus [2]; “Non-toxic” in the data set on Rattus norvegicus [3]; “Non-toxic” in the data set on Rattus norvegicus [4]; 43.2% with Rattus norvegicus [5]; 50.4% with Rattus norvegicus [6]. Further, in the data set with Rattus norvegicus [7], the Activity was 54.7%. The result in the data set with Rattus norvegicus [8] was inactive. For the same compound, the outcome in the data set on Rattus norvegicus [9] and in the data set with Rattus norvegicus [10] was Active.
